Compounds with a hit are over-represented: about 2.2% of the library has one in this group of screens.
RORA act: RORA (human) activation; P35398; CHO-K1 Gal4-RORA LBD luciferase reporter, luminescence; percent increase over mock-subtracted basal signal; activation, % at 10 µM; hit rate 1.5% among 65,000; AID 560;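 active means activation above the mean of all tested compounds plus 3 SD, cut at about 49% in these data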;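 further: 0% = DMSO-treated RORA cells and 100% = added signal equal to DMSO minus mock-transfected cells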
Mac1 fbg enh: CD11b/CD18-fibrinogen binding enhancement; P05107+P11215; K562 CD11b/CD18 adhesion to fibrinogen, ATPlite luminescence; activation, % at 10 µM; hit rate 0.07% among 93,000;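 active means 10 µM primary screen giving 50% or more activity, confirmed by 40% or more on retest at that dose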
MT1-MMP txn act: activates MT1-MMP transcription; HT1080 MT1-MMP promoter luciferase reporter, luminescence, overnight; hits give high values; activation factor at 10 µM; hit rate 0.16% among 86,000;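 active means activation factor of at least 2 for MT1-MMP transcription at 10 µM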
Calb biofilm kill: kills Candida albicans biofilms; C. albicans biofilm + clotrimazole, Alamar Blue; inhibition, % at 6 µM; hit rate 0.14% among 85,000; AID 834;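 active means inhibition above 20%; inactive means inhibition below 20%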;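 further: preformed 24 hr biofilms exposed to compound for 48 hr; 0% = biofilm without compound and 100% = blank killed by clotrimazole plus chlorhexidine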
SF1 activator: SF-1 (human) activation. Q13285. CHO-K1 Gal4-SF-1 LBD luciferase reporter; % increase over DMSO SF-1-specific signal. activation, % at 10 µM. hit rate 1.9% among 65,000;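 active means activation above the mean activation of all tested compounds plus 3 SD, cut at about 50% in these data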
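material = CHO-K1 cells with Gal4–hSF-1 LBD chimera plus Gal4-driven luciferase | compound = 10 µM single point, 1% DMSO | incubation = 20 h compound exposure at 37 °C after 1 h cell settling | measured by = SteadyLite luciferase luminescence | evaluation = percent activation relative to DMSO median and mock-transfected background | control set = DMSO negative control and −SF1 background wells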
Mac1 fbg inh: inhibitors of human CD11b/CD18 binding to fibrinogen; P05107+P11215; K562 CD11b/CD18 adhesion to fibrinogen, ATPlite luminescence; Mn2+ added to activate the integrin; inhibition, % at 10 µM; hit rate 0.54% among 93,000;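 active means primary inhibition of 50% or more at 10 µM, then 40% or more on retest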
Active calls of the source: *; ! = repeats disagree.

`CNc1oc(-c2ccc(OCc3ccccc3)cc2)nc1C#N` gave RORA act 27, Mac1 fbg enh -2, MT1-MMP txn act 1.1, Calb biofilm kill 10, SF1 activator 58* and Mac1 fbg inh 10.
C[C@H](NC(=O)[C@@H]1C[C@H]1[C@@H](NC(=O)OCc1ccccc1)c1ccccc1)c1ccccc1 was read as MT1-MMP txn act 1.1.
For Cc1cc2nc3c(c(=O)n2[nH]1)CCCC3 the results were RORA act -1, Mac1 fbg enh -1, MT1-MMP txn act 1.1, Calb biofilm kill 8, SF1 activator 15 and Mac1 fbg inh -34.
For CN(C)c1ccc(Nc2nc(-c3cccnc3)cs2)cc1 the results were RORA act 10, Mac1 fbg enh -2, MT1-MMP txn act 2*, Calb biofilm kill 7, SF1 activator 14 and Mac1 fbg inh 7.
Screening COc1cc(C(=O)N2CCN(c3ncnc4sc(C)c(C)c34)CC2)cc(OC)c1OC returned RORA act -22, Mac1 fbg enh -12, MT1-MMP txn act 1.1, Calb biofilm kill 2, SF1 activator -33 and Mac1 fbg inh 60*.
`Brc1ccc(-c2nnc(-c3ccco3)o2)cc1` gave RORA act 29, Mac1 fbg enh -3, MT1-MMP txn act 1.4, Calb biofilm kill 8, SF1 activator 22 and Mac1 fbg inh -2.
Screening O=C(Nc1ccccc1)N(O)c1ccc(Cl)cc1 returned RORA act 46, MT1-MMP txn act 1.9, Calb biofilm kill 7 and SF1 activator 58*.
Nc1nc(-c2ccccc2)nc(-c2ccccc2O)n1 was read as RORA act -1, MT1-MMP txn act 1.2 and SF1 activator 26.
Screening CCOc1ccc(-n2c(Cc3ccccc3)nnc2SCc2c(C)noc2C)cc1 returned RORA act -3, Mac1 fbg enh 3, MT1-MMP txn act 1.3, Calb biofilm kill 4, SF1 activator -1 and Mac1 fbg inh 11.
c1ccc(-c2noc(CN3CCN(c4ccccc4)CC3)n2)cc1 was read as RORA act -9, Mac1 fbg enh -5, MT1-MMP txn act 1.1, Calb biofilm kill -10, SF1 activator -1 and Mac1 fbg inh -15.
For COCCCNC(=O)c1cc2c(=O)n(C)c3ccccc3c2n1C the results were RORA act 60*, Mac1 fbg enh -3, MT1-MMP txn act 1, Calb biofilm kill 11, SF1 activator 38 and Mac1 fbg inh -5.
Screening COc1ccc(Br)cc1/C(C)=N/NC1=NCCN1 returned Mac1 fbg enh -6, MT1-MMP txn act 1.1, Calb biofilm kill -1 and Mac1 fbg inh 74*.
Cc1oc(-c2ccc(Cl)cc2)nc1CN1CCCC(C(=O)NCc2cccnc2)C1 (stereo not given) was read as RORA act 1, Mac1 fbg enh -10, MT1-MMP txn act 1.2, Calb biofilm kill -1, SF1 activator -6 and Mac1 fbg inh 84*.
Cc1nc2nc(-c3cccs3)cn2nc1C was read as RORA act 53*, Mac1 fbg enh -1, MT1-MMP txn act 1.4, Calb biofilm kill 4, SF1 activator 23 and Mac1 fbg inh 12.
Screening COc1ccccc1N1CCN(C(=O)COc2ccc(C)cc2Br)CC1 returned RORA act -13, Mac1 fbg enh -3, MT1-MMP txn act 1, Calb biofilm kill 5, SF1 activator -2 and Mac1 fbg inh 5.
CN(C)c1ccc(-n2cc3c(=O)n(C)c(=O)n(C)c3c2)cc1 was read as RORA act 49*, Mac1 fbg enh 0, MT1-MMP txn act 1.5, Calb biofilm kill 3, SF1 activator 14 and Mac1 fbg inh -13.
For c1ccc(Nc2nc3ccccc3o2)cc1 the results were Mac1 fbg enh -5 and Mac1 fbg inh 10.
For O=c1c2ccccc2nnn1CSc1ccc2c(c1)OCCO2 the results were RORA act 38, MT1-MMP txn act 1.4, Calb biofilm kill 9 and SF1 activator 77*.
Screening Cc1ccc(NC(=O)NCCN2C(=O)C3C4C=CC(C4)C3C2=O)cc1 (stereo not given) returned RORA act 74*, Mac1 fbg enh 0, MT1-MMP txn act 1.4, Calb biofilm kill 10, SF1 activator 98* and Mac1 fbg inh 10.
For CCCc1ccc(OCc2ccc(C(=O)N3CCN(c4ccccn4)CC3)o2)c(OC)c1 the results were RORA act 50*, Mac1 fbg enh 7, MT1-MMP txn act 1.3, Calb biofilm kill -1, SF1 activator 5 and Mac1 fbg inh 33.
Screening Clc1ccc2nc(N3CCCCC3)sc2c1 returned RORA act 29, Mac1 fbg enh -2, MT1-MMP txn act 1.8, Calb biofilm kill 7, SF1 activator 65* and Mac1 fbg inh 8.
For COc1cccc(C2=CC(c3ccc(N(C)C)cc3)n3nnnc3N2)c1 (stereo not given) the results were RORA act 7, Mac1 fbg enh -4, MT1-MMP txn act 1.5, Calb biofilm kill 6, SF1 activator 9 and Mac1 fbg inh -7.
`Cc1ccc(CCNC(=O)C2CCCN(S(=O)(=O)c3cnc[nH]3)C2)cc1` (stereo not given) gave RORA act -4, Mac1 fbg enh 1, MT1-MMP txn act 1.1, Calb biofilm kill -1, SF1 activator 6 and Mac1 fbg inh -4.
`O=C(O)CCCC(=O)N(Cc1ccccc1)Cc1ccccc1` gave RORA act 9, Mac1 fbg enh -3, MT1-MMP txn act 1.1, Calb biofilm kill 4, SF1 activator 6 and Mac1 fbg inh 0.
For CC(C)c1nnc(NC(=O)c2cccs2)s1 the results were RORA act 76*, Mac1 fbg enh 0, MT1-MMP txn act 1.3, Calb biofilm kill 15, SF1 activator 104* and Mac1 fbg inh -39.
Screening CCn1c(SCC(=O)N2CCc3ccccc3C2)nc2sc(C)c(C)c2c1=O returned Mac1 fbg enh 12 and Mac1 fbg inh 24.
Screening COc1ccc(/C=N/NC(=O)c2ccc(N(C)S(=O)(=O)c3ccccc3)cc2)cc1OC returned Mac1 fbg enh -1 and Mac1 fbg inh -31.
`COc1ccc(-c2nsc3c(N4CCN(C(=O)c5ccco5)CC4)ncnc23)cc1` gave RORA act 24, Mac1 fbg enh 6, MT1-MMP txn act 1.5, Calb biofilm kill 4, SF1 activator 17 and Mac1 fbg inh -3.
COc1cc(-c2cc(C(=O)N3CCN(c4ccccn4)CC3)c3ccccc3n2)cc(OC)c1OC was read as RORA act -8, MT1-MMP txn act 1.1, Calb biofilm kill 6 and SF1 activator 19.
`COc1cc(C)c(Cl)c(C)c1S(=O)(=O)NCc1ccc2c(c1)OCO2` gave RORA act -20, Mac1 fbg enh -2, MT1-MMP txn act 1.1, Calb biofilm kill -5, SF1 activator -6 and Mac1 fbg inh -7.
COc1ccccc1CC(=O)Nc1ccc2c(c1)CCC2 was read as Mac1 fbg enh -1 and Mac1 fbg inh -9.
Screening COC(=O)c1[nH]c2ccc(Br)cc2c1NC(=O)CN1CCCc2ccccc21 returned MT1-MMP txn act 1.3 and Calb biofilm kill 0.

Compound activity (PubChem)
